Laboratory results published in ChEMBL document CHEMBL1122171, “Hypobetalipoproteinemic agents. 3. Variation of the polycyclic portion of 4-(1-adamantyloxy)aniline” (1982).

Columns and labels:
Type in all cases: functional
Rattus norvegicus [1] = test: Hypobetalipoproteinemic activity was determined in diet-induced hypercholesterolemic rats at a dose of 0.17 (mmol/kg)/day (heparin precipitating lipoproteins level was determined)
Procedure, shortened: (§1)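 Cholesterol-cholic acid fed rats given each compound at 50 (mg/kg)/day in 0.25% aqueous methylcellulose vehicle. Serum total cholesterol, heparin precipitating lipoproteins (HPL) and HPL/cholesterol ratio measured. Values expressed as T/C, the treated-group mean divided by the control mean. Significance vs control set at p < 0.05. Food intake and weight gain monitored. Active compounds retested for confirmation.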

Rattus norvegicus [2] = test: Hypobetalipoproteinemic activity was determined in diet-induced hypercholesterolemic rats at a dose of 0.17 (mmol/kg)/day (total cholesterol level was determined); procedure, shortened: as §1
[3] = Ratio of heparin precipitating lipoproteins level to cholesterol level was determined; procedure, shortened: as §1
Rattus norvegicus [4] = test: Hypobetalipoproteinemic activity was determined in diet-induced hypercholesterolemic rats at a dose of 0.18 (mmol/kg)/day (heparin precipitating lipoproteins level was determined); procedure, shortened: as §1
Rattus norvegicus [5] = test: Hypobetalipoproteinemic activity was determined in diet-induced hypercholesterolemic rats at a dose of 0.18 (mmol/kg)/day (total cholesterol level was determined); procedure, shortened: as §1
Rattus norvegicus [6] = test: Hypobetalipoproteinemic activity was determined in diet-induced hypercholesterolemic rats at a dose of 0.22 (mmol/kg)/day (heparin precipitating lipoproteins level was determined); procedure, shortened: as §1
Rattus norvegicus [7] = test: Hypobetalipoproteinemic activity was determined in diet-induced hypercholesterolemic rats at a dose of 0.22 (mmol/kg)/day (total cholesterol level was determined); procedure, shortened: as §1
Rattus norvegicus [8] = test: Hypobetalipoproteinemic activity was determined in diet-induced hypercholesterolemic rats at a dose of 0.19 (mmol/kg)/day (total cholesterol level was determined); procedure, shortened: as §1
Rattus norvegicus [9] = test: Hypobetalipoproteinemic activity was determined in diet-induced hypercholesterolemic rats at a dose of 0.19 (mmol/kg)/day (heparin precipitating lipoproteins level was determined); procedure, shortened: as §1

Q: Which T/C (Rattus norvegicus [1]) does the source give for CCCCCCCC(C)(C)Oc1ccc(N)cc1.Cl here?
A: The T/C was 0.84.

Q: What about the T/C (Rattus norvegicus [2]) of the same compound?
A: Its T/C is 0.98.

Q: What about the Ratio [3] of the same compound?
A: The Ratio was 0.86.

Q: Which results are given for Cl.Nc1ccc(OC23CCCCC2CCCC3)cc1 (stereo in doubt; 14)?
A: T/C (Rattus norvegicus [4]): 0.89; T/C (Rattus norvegicus [5]): 0.92

Q: For Nc1ccc(OC23CC4C5CC6CC4C(C2)C(C6)C5C3)cc1, which T/C (Rattus norvegicus [1]) is on record?
A: Its T/C is 0.19.

Q: What about the T/C (Rattus norvegicus [2]) of the same compound?
A: The T/C was 0.31.

Q: And the Ratio [3]?
A: Its Ratio is 0.62.

Q: With CCCC(C)(C)Oc1ccc(N)cc1.Cl as the compound, how does the T/C (Rattus norvegicus [6]) read?
A: The T/C was 0.78.

Q: And the T/C (Rattus norvegicus [7])?
A: The T/C was 0.84.

Q: What about the Ratio [3] of the same compound?
A: Its Ratio is 0.92.

Q: Which T/C (Rattus norvegicus [1]) does the source give for Nc1ccc(OC23CC4CC5C6CC(CC52)CC3C6C4)cc1 here?
A: The T/C was 0.35.

Q: And the T/C (Rattus norvegicus [2])?
A: The T/C was 0.53.

Q: And the Ratio [3]?
A: The Ratio was 0.66.

Q: For Nc1ccc(OC23CCCCC2CCCC3)cc1 (stereo in doubt; 14), which Ratio [3] is on record?
A: Its Ratio is 0.97.

Q: Which T/C (Rattus norvegicus [8]) does the source give for CCCCCC(C)(C)Oc1ccc(N)cc1.Cl here?
A: Its T/C is 1.02.

Q: What about the T/C (Rattus norvegicus [9]) of the same compound?
A: The T/C was 0.96.

Q: What about the Ratio [3] of the same compound?
A: The Ratio was 0.94.

Q: With Cl.Nc1ccc(OC23CCCCC2CCCC3)cc1 (stereo in doubt; 17) as the compound, how does the T/C (Rattus norvegicus [4]) read?
A: Its T/C is 1.24.

Q: And the T/C (Rattus norvegicus [5])?
A: Its T/C is 1.38.

Q: Which Ratio [3] does the source give for Nc1ccc(OC23CCCCC2CCCC3)cc1 (stereo in doubt; 17) here?
A: Its Ratio is 0.9.
